From the M2OR odorant receptor database
Changes are numbered by the printed parent chain.

What was measured:
Conditions in all cases: stereoisomer not certain
OR2A1 T73A R74C S168C = tested on: T1, OR2A1 T73A R74C S168C
T1 sequence (whole entry): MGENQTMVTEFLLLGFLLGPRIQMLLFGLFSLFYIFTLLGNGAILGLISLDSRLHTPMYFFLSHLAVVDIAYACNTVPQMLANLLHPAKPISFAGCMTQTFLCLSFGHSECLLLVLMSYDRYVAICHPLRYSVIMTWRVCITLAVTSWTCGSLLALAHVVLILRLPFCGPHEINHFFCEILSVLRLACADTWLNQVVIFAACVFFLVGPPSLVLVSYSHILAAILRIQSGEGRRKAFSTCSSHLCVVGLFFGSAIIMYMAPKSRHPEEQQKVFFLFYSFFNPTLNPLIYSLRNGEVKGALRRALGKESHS
Method in brief: (§1)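 Values were gathered from published papers (main text and supplementary material), with extra details requested from the original authors when needed, and checked for typos and inconsistencies. Each receptor–molecule pair is called responsive (active) if the original authors judged the measured signal statistically different from baseline, and non-responsive (inactive) otherwise. Assay methods varied by source, often transient mammalian cell-line luciferase assays. Recorded details include cell line, G-protein, co-transfected protein and tags.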

OR2A12 (Homo sapiens) = molecular target: T2, OR2A12 (Homo sapiens) (UniProt Q8NGT7)
T2 sequence (whole entry): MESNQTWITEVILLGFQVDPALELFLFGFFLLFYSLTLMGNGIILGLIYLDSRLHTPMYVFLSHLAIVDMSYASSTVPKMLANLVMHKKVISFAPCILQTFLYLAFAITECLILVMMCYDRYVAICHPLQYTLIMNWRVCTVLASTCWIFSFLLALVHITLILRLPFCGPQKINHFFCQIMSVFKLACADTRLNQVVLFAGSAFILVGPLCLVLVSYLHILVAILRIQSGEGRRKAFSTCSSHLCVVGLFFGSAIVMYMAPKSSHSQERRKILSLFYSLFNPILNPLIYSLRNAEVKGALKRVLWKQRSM
Method in brief: as §1

OR2A14 (Homo sapiens) = molecular target: T3, OR2A14 (Homo sapiens) (UniProt Q96R47)
T3 sequence (whole entry): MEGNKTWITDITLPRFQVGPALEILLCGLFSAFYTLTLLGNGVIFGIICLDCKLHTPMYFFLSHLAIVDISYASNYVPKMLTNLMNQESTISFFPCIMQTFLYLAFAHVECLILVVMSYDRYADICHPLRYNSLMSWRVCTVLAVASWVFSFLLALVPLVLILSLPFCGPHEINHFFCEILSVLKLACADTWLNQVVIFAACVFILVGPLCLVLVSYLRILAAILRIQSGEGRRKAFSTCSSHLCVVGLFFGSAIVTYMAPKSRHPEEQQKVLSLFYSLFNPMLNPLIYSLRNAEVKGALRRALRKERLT
Method in brief: as §1

OR2A2 (Homo sapiens) = molecular target: T4, OR2A2 (Homo sapiens) (UniProt Q6IF42)
T4 sequence (whole entry): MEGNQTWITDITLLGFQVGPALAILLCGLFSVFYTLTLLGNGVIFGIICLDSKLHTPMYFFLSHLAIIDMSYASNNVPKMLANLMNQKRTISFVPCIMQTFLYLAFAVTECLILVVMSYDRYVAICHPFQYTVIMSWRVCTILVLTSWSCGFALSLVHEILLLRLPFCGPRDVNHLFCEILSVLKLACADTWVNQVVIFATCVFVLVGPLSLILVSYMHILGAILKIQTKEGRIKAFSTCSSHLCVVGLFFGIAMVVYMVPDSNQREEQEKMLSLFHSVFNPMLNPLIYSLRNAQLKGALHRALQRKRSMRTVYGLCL
Method in brief: as §1

OR2A25 (Homo sapiens) = molecular target: T5, OR2A25 (Homo sapiens) (UniProt A4D2G3)
T5 sequence (whole entry): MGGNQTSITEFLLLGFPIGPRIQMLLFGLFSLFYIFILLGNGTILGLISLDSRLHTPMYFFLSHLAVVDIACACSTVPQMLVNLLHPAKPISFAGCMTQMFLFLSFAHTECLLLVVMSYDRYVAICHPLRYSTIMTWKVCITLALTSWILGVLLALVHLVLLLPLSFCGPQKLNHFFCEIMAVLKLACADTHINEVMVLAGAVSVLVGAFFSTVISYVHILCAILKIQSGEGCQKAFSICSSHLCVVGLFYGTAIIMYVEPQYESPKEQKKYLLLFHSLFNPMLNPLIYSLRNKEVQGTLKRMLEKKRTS
Method in brief: as §1

OR2A2 = tested on: T6, OR2A2
T6 sequence (whole entry): T4 sequence (whole entry) with F280L
Method in brief: as §1

OR2A4 (Homo sapiens) = molecular target: T7, OR2A4 (Homo sapiens) (UniProt O95047)
T7 sequence (whole entry): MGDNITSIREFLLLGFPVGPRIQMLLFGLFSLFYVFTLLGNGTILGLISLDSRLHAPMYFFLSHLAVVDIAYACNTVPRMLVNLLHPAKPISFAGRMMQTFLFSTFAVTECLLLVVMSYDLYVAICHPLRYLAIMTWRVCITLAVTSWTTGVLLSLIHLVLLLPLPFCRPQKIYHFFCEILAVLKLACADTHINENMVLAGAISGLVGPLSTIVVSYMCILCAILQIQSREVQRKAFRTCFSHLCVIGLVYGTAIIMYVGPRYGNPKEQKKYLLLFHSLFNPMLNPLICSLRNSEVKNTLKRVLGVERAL
Method in brief: as §1

OR2A5 (Homo sapiens) = molecular target: T8, OR2A5 (Homo sapiens) (UniProt Q96R48)
T8 sequence (whole entry): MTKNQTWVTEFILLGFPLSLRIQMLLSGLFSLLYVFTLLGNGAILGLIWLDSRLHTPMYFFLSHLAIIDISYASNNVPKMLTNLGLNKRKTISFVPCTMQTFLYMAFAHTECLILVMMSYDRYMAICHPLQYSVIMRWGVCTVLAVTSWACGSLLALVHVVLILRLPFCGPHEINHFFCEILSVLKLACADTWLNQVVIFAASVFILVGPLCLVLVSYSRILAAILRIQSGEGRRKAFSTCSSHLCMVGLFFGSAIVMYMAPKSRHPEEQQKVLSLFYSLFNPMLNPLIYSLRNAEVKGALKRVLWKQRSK
Method in brief: as §1

OR2A5 I126V A202S A255T = tested on: T9, OR2A5 I126V A202S A255T
T9 sequence (whole entry): T8 sequence (whole entry) with I126V, A202S, A255T
Method in brief: as §1

OR2A7 (Homo sapiens) = molecular target: T10, OR2A7 (Homo sapiens) (UniProt Q96R45)
T10 sequence (whole entry): T7 sequence (whole entry) with R9T, R238C, V250F
Method in brief: as §1

OR2A7 = tested on: T11, OR2A7
T11 sequence (whole entry): T7 sequence (whole entry) with R238C, V250F
Method in brief: as §1

OR2AE1 (Homo sapiens) = molecular target: T12, OR2AE1 (Homo sapiens) (UniProt Q8NHA4)
T12 sequence (whole entry): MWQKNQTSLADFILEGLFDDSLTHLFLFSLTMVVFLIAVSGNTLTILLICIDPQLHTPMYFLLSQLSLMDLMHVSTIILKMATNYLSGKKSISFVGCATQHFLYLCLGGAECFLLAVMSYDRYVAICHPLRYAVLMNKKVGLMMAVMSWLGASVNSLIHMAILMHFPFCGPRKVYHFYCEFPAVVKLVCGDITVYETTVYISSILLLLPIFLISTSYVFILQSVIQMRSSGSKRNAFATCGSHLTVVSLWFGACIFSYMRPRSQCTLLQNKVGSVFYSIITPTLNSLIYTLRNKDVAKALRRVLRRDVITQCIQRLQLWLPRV
Method in brief: as §1

OR2AG1 (Homo sapiens) = molecular target: T13, OR2AG1 (Homo sapiens) (UniProt Q9H205)
T13 sequence (whole entry): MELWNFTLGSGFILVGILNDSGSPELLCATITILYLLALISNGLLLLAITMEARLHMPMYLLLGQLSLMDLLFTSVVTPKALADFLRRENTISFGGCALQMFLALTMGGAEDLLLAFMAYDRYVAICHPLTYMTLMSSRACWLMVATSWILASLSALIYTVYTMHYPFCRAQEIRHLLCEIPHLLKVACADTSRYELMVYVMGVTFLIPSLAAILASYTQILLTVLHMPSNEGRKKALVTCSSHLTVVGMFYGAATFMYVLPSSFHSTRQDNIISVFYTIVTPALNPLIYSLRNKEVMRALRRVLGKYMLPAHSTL
Method in brief: as §1

OR2AG2 (Homo sapiens) = molecular target: T14, OR2AG2 (Homo sapiens) (UniProt A6NM03)
T14 sequence (whole entry): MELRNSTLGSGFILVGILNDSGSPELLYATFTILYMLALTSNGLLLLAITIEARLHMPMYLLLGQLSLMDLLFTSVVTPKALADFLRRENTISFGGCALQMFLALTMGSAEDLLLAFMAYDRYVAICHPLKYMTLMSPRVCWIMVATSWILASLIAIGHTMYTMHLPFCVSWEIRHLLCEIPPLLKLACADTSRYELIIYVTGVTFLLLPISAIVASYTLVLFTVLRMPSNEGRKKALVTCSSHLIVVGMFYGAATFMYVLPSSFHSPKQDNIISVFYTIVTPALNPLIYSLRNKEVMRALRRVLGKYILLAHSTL
Method in brief: as §1

OR2AK2 (Homo sapiens) = molecular target: T15, OR2AK2 (Homo sapiens) (UniProt Q8NG84)
T15 sequence (whole entry): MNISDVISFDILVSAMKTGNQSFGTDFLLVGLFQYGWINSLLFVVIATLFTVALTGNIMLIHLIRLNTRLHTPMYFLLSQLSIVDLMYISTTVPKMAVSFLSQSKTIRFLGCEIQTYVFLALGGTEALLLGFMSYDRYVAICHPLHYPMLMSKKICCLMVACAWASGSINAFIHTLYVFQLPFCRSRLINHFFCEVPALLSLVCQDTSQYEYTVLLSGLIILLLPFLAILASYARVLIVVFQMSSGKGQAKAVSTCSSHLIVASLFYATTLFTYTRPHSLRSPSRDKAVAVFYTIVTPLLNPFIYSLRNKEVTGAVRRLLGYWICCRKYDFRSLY
Method in brief: as §1

OR2AP1 (Homo sapiens) = molecular target: T16, OR2AP1 (Homo sapiens) (UniProt Q8NGE2)
T16 sequence (whole entry): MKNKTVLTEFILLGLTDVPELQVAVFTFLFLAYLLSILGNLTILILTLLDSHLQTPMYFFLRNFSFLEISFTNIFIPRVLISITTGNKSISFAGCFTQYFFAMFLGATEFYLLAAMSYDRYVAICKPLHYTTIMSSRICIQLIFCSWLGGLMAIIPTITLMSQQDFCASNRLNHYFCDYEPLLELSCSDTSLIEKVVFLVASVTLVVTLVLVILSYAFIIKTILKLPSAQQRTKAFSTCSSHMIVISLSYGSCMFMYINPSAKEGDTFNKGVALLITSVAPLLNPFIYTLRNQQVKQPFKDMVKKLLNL
Method in brief: as §1

OR2AT4 (Homo sapiens) = molecular target: T17, OR2AT4 (Homo sapiens) (UniProt A6NND4)
T17 sequence (whole entry): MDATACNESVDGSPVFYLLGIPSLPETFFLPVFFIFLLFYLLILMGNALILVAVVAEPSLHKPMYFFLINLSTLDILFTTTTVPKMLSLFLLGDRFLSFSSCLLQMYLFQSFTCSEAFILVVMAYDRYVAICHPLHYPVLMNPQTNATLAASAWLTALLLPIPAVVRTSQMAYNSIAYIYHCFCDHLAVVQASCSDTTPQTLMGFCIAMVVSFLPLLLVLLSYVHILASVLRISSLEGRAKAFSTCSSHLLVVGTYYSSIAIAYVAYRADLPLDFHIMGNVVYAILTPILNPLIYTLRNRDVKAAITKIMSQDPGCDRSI
Method in brief: as §1

OR2B11 (Homo sapiens) = molecular target: T18, OR2B11 (Homo sapiens) (UniProt Q5JQS5)
T18 sequence (whole entry): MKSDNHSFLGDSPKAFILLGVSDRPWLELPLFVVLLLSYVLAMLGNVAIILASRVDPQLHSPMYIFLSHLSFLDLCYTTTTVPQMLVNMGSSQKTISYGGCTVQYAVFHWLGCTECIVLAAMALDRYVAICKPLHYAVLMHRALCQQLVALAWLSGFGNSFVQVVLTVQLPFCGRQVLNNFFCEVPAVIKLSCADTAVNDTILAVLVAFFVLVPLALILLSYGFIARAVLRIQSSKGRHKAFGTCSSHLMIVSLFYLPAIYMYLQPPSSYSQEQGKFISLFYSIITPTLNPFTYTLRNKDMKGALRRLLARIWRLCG
Method in brief: as §1

OR2B2 (Homo sapiens) = molecular target: T19, OR2B2 (Homo sapiens) (UniProt Q9GZK3)
T19 sequence (whole entry): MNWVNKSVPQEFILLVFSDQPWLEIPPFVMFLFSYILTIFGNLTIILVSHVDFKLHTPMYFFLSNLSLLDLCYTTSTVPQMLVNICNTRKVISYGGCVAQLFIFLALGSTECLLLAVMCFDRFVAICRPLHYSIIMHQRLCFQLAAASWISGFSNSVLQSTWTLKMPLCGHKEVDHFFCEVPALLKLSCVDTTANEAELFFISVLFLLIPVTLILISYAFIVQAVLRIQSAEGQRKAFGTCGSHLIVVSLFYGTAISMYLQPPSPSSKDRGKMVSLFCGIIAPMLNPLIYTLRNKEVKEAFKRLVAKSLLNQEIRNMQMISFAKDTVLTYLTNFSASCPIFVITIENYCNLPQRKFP
Method in brief: as §1

CCC1OC(=O)C(O)=C1C (stereo unspecified)
odorant receptor agonist call (OR2A1 T73A R74C S168C): inactive
odorant receptor agonist call (OR2A12 (Homo sapiens)): inactive
odorant receptor agonist call (OR2A14 (Homo sapiens)): inactive
odorant receptor agonist call (OR2A2 (Homo sapiens)): inactive
odorant receptor agonist call (OR2A25 (Homo sapiens)): inactive
odorant receptor agonist call (OR2A2): inactive
odorant receptor agonist call (OR2A4 (Homo sapiens)): inactive
odorant receptor agonist call (OR2A5 (Homo sapiens)): inactive
odorant receptor agonist call (OR2A5 I126V A202S A255T): inactive
odorant receptor agonist call (OR2A7 (Homo sapiens)): inactive
odorant receptor agonist call (OR2A7): inactive
odorant receptor agonist call (OR2AE1 (Homo sapiens)): inactive
odorant receptor agonist call (OR2AG1 (Homo sapiens)): inactive
odorant receptor agonist call (OR2AG2 (Homo sapiens)): inactive
odorant receptor agonist call (OR2AK2 (Homo sapiens)): inactive
odorant receptor agonist call (OR2AP1 (Homo sapiens)): inactive
odorant receptor agonist call (OR2AT4 (Homo sapiens)): inactive
odorant receptor agonist call (OR2B11 (Homo sapiens)): inactive
odorant receptor agonist call (OR2B2 (Homo sapiens)): inactive

c1ccc2ncccc2c1
odorant receptor agonist call (OR2A25 (Homo sapiens)): active
odorant receptor agonist call (OR2B11 (Homo sapiens)): active
